In assay [1] the test system is Nucleic Acid. The assay can be described thus: Stabilization of human G4-telomeric quadruplex assessed as melting temperature by FRET assay. The class given is nucleic-acid assay. The method, boiled down:
(§1)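 FRET melting of FAM/TAMRA dual-labelled oligonucleotides, annealed at 90°C in 60 mM K+ cacodylate buffer pH 7.4. Final conditions: 200 nM DNA and 500 nM ligand. Fluorescence read at 0.5°C steps from 30 to 100°C, ramping 1°C/min, with excitation 450–495 nm and emission 515–545 nm. Tm taken as the derivative maximum; ΔTm given relative to ligand-free control.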

Assay [2] concerns Nucleic Acid. As to the kind of experiment: Stabilization of synthetic duplex DNA assessed as melting temperature by FRET assay. It counts as nucleic-acid assay. Summed up: as §1
The subject of assay [3] is Nucleic Acid. The assay can be described thus: Stabilization of human G4-KIT1 DNA quadruplex assessed as melting temperature by FRET assay. It counts as nucleic-acid assay. Summed up: as §1
In assay [4] the test system is Nucleic Acid. The assay can be described thus: Stabilization of human G4-KIT2 DNA quadruplex assessed as melting temperature by FRET assay. It counts as nucleic-acid assay. The method, boiled down: as §1
Assay [5] can be described thus: Antiproliferative activity against human GIST882 cells after 96 hrs by SRB assay. To be noted: GIST882, 96 h. It counts as functional, cell-based. The method, boiled down: (§2)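 Sulforhodamine B assay after 96 hr continuous drug exposure; IC50 in μM taken as the mean of triplicate experiments. GIST882 cells were kept in RPMI 1640 with 15% FBS. HT-29 and MCF-7 were kept in DMEM with 10% FBS, and HGC-27 in MEM with 10% FBS.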

Assay [6] has as its system HGC-27. As to the kind of experiment: Antiproliferative activity against human HGC27 cells after 96 hrs by SRB assay. Particulars: HGC-27, 96 h. The class given is functional, cell-based. Summed up: as §2
For assay [7], the system named is HT-29. As to the kind of experiment: Antiproliferative activity against human HT-29 cells after 96 hrs by SRB assay. It counts as functional, cell-based. Particulars: HT-29, 96 h. Summed up:
as §2
(In general: The SRB assay estimates cell density from bound dye.)

For assay [8], the system named is MCF7. As to the kind of experiment: Antiproliferative activity against human MCF7 cells after 96 hrs by SRB assay. The class given is functional, cell-based. To be noted: MCF7, 96 h. The method, boiled down:
as §2

The test system of assay [9] is GIST882. As to the kind of experiment: Cytotoxicity against human GIST882 cells assessed as effect on cell viability after 3 to 6 days by luciferase based luminescence assay. It counts as functional. The method, boiled down:
(§3)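 CellTiter-Glo luciferase/ATP luminescence viability read-out. Cells plated at 10,000–30,000 per well and grown overnight in serum-containing medium, then dosed for 3 to 6 days alongside a water-solvent control. Signal normalized to control; each point in triplicate. GIST882, GISTT1 and LMS04 were grown in RPMI 1640 with 15% FBS. GIST48 and GIST48B were grown in F10 with 15% FBS, mito+ serum extender and bovine pituitary extract.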

The test system of assay [10] is GISTT1. The assay can be described thus: Cytotoxicity against human GISTT1 cells assessed as effect on cell viability after 3 to 6 days by luciferase based luminescence assay. The class given is functional. Summed up: as §3
For assay [11], the system named is GIST48B. As to the kind of experiment: Cytotoxicity against human GIST48B cells assessed as effect on cell viability after 3 to 6 days by luciferase based luminescence assay. It counts as functional. Summed up: as §3
Assay [12] is filed under the species Homo sapiens. As to the kind of experiment: Cytotoxicity against human LMSO4 cells assessed as effect on cell viability after 3 to 6 days by luciferase based luminescence assay. The class given is functional. Summed up: as §3
Assay [13] has as its target Mast/stem cell growth factor receptor Kit (Homo sapiens) (UniProt P10721). As to the kind of experiment: Reduction in KIT mRNA expression in human GIST882 cells after 24 hrs. The class given is functional, cell-based. The method, boiled down: (§4)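 GIST882 cells (1×10^6) exposed to drug for 24 hr. Total RNA extracted, and 250 ng used for one-step RT-PCR of KIT, MYC, hTERT and N-RAS. Band levels normalized to GAPDH and to untreated control.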

For assay [14] the target is unchanged. The assay can be described thus: Reduction in KIT mRNA expression in human GIST882 cells at 1 uM after 24 hrs relative to GAPDH level. The class given is functional, cell-based. Also noted: scale not given: the % may be the effect or the level left. The method, boiled down: as §4
Assay [15] in a line: Reduction in MYC mRNA expression in human GIST882 cells after 24 hrs. The class given is functional, cell-based. Further details: scale not given: the % may be the effect or the level left. The method, boiled down: as §4
The nature of assay [16]: Reduction in N-RAS mRNA expression in human GIST882 cells after 24 hrs. It counts as functional, cell-based. The method, boiled down: as §4
Assay [17] in a line: Reduction in telomerase mRNA expression in human GIST882 cells after 24 hrs. It counts as functional, cell-based. Summed up:
as §4

Assay [18] concerns the target Mast/stem cell growth factor receptor Kit (Homo sapiens) (UniProt P10721). The assay can be described thus: Reduction in KIT protein expression in human GIST882 cells at 1 uM after 24 hrs by Western blot. The class given is functional, cell-based. The method, boiled down: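 GIST882 cells treated for 24 hr, compound at 0.5 or 1 μM and imatinib at 5 or 10 μM. Lysate protein measured by Bradford, then electrophoresis and immunoblotting for total KIT with an actin loading control.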
(Immunoblotting shows a protein as a band on a membrane.)

For assay [19], the target named is Telomerase reverse transcriptase (Homo sapiens) (UniProt O14746). As to the kind of experiment: Inhibition of telomerase in human GIST882 cells at 0.5 uM by TRAP-LIG assay. It counts as cell-based. Summed up:
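TRAP-LIG assay on GIST882 cells treated for one week. Cell protein extract in CHAPS lysis buffer was elongated with TS primer in TRAP buffer at 30°C for 10 min, then purified. A second PCR with ACX/TS primers ran 35 cycles. Products were run on 12% PAGE and stained with SYBR green. Ladder intensity was normalized to an untreated-protein positive control after negative-control background subtraction.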

Assay [20] deals with GIST882. As to the kind of experiment: Antiproliferative activity against human GIST882 cells at 0.1 uM after 2 weeks. The class given is functional, cell-based. Summed up:
(§5)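 Long-term proliferation of GIST882 cells under continuous exposure for three weeks at 0.1, 0.25 or 0.5 μM. Growth followed as cumulative population doublings relative to an untreated control arm.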

For assay [21], the system named is GIST882. The assay can be described thus: Antiproliferative activity against human GIST882 cells at 0.25 uM after 1 week. It counts as functional, cell-based. The method, boiled down: as §5
The test system of assay [22] is GIST882. As to the kind of experiment: Antiproliferative activity against human GIST882 cells at 0.5 uM after 1 week. The class given is functional, cell-based. The method, boiled down:
as §5

Assay [23] has as its system GIST882. The assay can be described thus: Cytotoxicity against human GIST882 cells assessed as growth inhibition at 0.25 uM after 1 week. It counts as functional, cell-based. The method, boiled down: as §5
The subject of assay [24] is GIST882. The assay can be described thus: Cytotoxicity against human GIST882 cells assessed as growth inhibition at 0.5 uM after 1 week. It counts as functional, cell-based. Summed up: as §5
Assay [25] in a line: Cytotoxicity against human GIST48 cells assessed as effect on cell viability after 3 to 6 days by luciferase based luminescence assay. It counts as functional. Summed up:
as §3

For assay [26], the target named is Mast/stem cell growth factor receptor Kit (Homo sapiens) (UniProt P10721). As to the kind of experiment: Reduction in KIT protein expression in human GIST882 cells after 24 hrs by Western blot. The class given is functional, cell-based. The method, boiled down: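 GIST882 cells (RPMI 1640 + 15% FBS) exposed 24 hr to 0.5 or 1 µM test compound, or imatinib at 5 and 10 µM. Lysates protein-quantified by Bradford, then electrophoresed and immunoblotted for total KIT, with actin blot as loading control; vehicle-treated cells as reference.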

The source made the active and inactive calls. No cut-off for these calls is given here.

Consider four compounds from ChEMBL document CHEMBL1136989, “Targeting human gastrointestinal stromal tumor cells with a quadruplex-binding small molecule” (J Med Chem, 2009).

For orientation: ΔTm means the shift of the melting midpoint relative to a reference. What is called IC50 is the concentration at which inhibition is half-maximal.

Chain of Mast/stem cell growth factor receptor Kit (Homo sapiens) (P10721 whole entry): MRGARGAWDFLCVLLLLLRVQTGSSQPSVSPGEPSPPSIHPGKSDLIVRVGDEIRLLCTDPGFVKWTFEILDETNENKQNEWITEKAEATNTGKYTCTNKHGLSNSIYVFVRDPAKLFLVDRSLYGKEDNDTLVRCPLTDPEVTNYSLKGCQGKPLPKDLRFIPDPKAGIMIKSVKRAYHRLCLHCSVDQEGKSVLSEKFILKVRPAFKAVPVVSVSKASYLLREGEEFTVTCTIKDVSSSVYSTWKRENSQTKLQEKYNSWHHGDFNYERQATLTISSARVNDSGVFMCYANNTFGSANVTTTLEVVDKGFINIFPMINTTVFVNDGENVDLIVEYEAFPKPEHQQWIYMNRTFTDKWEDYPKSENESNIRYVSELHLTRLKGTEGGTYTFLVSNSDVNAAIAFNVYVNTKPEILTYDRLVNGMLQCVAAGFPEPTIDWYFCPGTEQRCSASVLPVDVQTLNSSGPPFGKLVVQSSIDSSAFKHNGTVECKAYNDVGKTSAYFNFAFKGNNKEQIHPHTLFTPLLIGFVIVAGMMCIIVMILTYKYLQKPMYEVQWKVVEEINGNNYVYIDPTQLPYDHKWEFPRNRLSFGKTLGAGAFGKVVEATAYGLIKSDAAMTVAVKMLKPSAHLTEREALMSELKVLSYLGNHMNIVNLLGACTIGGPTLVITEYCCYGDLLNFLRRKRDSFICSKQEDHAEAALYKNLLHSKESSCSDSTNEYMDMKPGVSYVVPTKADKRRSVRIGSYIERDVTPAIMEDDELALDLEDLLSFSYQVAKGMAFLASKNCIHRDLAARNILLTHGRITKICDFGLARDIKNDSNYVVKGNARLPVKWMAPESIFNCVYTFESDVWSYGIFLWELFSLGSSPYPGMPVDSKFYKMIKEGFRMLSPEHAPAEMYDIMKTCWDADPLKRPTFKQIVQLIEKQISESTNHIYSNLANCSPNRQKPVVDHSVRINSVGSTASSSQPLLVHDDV
Chain of Telomerase reverse transcriptase (Homo sapiens) (O14746 whole entry): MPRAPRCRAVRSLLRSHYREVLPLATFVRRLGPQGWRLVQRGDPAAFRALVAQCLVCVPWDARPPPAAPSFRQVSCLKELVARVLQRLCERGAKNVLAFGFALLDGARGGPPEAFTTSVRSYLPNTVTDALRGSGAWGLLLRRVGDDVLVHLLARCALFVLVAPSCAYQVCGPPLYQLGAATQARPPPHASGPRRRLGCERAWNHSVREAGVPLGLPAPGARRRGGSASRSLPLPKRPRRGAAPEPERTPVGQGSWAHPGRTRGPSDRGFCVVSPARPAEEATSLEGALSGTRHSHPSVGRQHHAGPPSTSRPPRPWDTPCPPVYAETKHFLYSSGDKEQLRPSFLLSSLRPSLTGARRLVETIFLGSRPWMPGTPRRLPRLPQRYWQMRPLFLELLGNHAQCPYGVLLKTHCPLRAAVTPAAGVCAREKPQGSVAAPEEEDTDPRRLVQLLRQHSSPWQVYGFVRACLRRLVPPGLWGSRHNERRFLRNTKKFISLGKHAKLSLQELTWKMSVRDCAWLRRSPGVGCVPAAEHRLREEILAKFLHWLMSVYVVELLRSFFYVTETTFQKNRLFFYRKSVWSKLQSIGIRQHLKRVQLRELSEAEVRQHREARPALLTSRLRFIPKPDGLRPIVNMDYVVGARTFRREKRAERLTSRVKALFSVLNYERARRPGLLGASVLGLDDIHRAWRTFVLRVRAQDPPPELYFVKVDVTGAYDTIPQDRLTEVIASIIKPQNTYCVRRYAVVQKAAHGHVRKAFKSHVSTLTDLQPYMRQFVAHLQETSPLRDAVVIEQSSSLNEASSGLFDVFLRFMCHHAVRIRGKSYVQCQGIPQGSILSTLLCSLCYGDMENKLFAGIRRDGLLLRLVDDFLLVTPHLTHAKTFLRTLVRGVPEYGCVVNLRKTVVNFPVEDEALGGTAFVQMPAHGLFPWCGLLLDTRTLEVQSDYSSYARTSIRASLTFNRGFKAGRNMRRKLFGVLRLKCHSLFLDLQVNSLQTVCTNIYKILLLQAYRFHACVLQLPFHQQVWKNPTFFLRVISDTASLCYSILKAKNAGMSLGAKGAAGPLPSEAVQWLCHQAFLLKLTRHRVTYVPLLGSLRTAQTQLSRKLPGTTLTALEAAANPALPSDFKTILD

With `O=C1c2cc(NCCN3CCCC3)c3c4c(cc(NCCN5CCCC5)c(c24)C(=O)N1CCN1CCCC1)C(=O)N(CCN1CCCC1)C3=O`, the ΔTm in [1] was 28.7 °C; in assay [2] it was 5.7 °C; in [3], 11.2 °C; in [4] it was 29 °C. For the same compound, the half-inhibitory concentration (IC50) came out at 1600 nM in [5]; 40 nM in assay [6]; 30 nM in assay [7]; 20 nM in assay [8]; 500 nM in [25]. The outcome in assay [9], in assay [10], in assay [17], in [18], in assay [19] and in assay [20] was Active. The result in [21], in assay [22], in assay [23] and in assay [24] was Active. Moreover, the outcome in [11], in assay [12] and in assay [16] was inactive. The results for the Activity entry in assay [13], in assay [14] and in assay [15] were “Dose-dependent effect”, 90% and 25%, respectively.
`C[n+]1ccc(-c2c3nc(c(-c4cc[n+](C)cc4)c4ccc([nH]4)c(-c4cc[n+](C)cc4)c4ccc([nH]4)c(-c4cc[n+](C)cc4)c4nc2C=C4)C=C3)cc1` [TMPYP4]: the ΔTm was 27.8 °C in [1], 8.7 °C in [2], 11.1 °C in [3] and 21.6 °C in [4]. The IC50 turned out to be 13200 nM in assay [5], 2700 nM in [6], 4500 nM in assay [7] and 6100 nM in assay [8]. Moreover, the outcome in [13] and in assay [26] was inactive.
As for `Cc1ccc(NC(=O)c2ccc(CN3CCN(C)CC3)cc2)cc1Nc1nccc(-c2cccnc2)n1` [IMATINIB], the ΔTm in assay [1] worked out at 0.2 °C; in assay [2] it was 0.1 °C; in assay [3] it was 0.2 °C; in assay [4] it was 0.2 °C. In addition, the IC50 came out at 1700 nM in assay [5]; 2400 nM in [6]; 60 nM in assay [7]; 11500 nM in [8]; 18700 nM in assay [25]. Besides, the result in assay [13] was inactive.
For the compound `CN(C)c1ccc(Nc2c3ccc(NC(=O)CCN4CCCC4)cc3nc3cc(NC(=O)CCN4CCCC4)ccc23)cc1`, the ΔTm in assay [1] is 21.6 °C; in [2] it was 7.2 °C; in [3], 6.5 °C; in [4], 18.5 °C. Further, the IC50 is over 25000 nM in assay [5], 2600 nM in assay [6], 2700 nM in assay [7] and 2200 nM in [8]. Further, the outcome in [13] and in assay [26] was inactive.
